According to ChEMBL document CHEMBL4354825, “Design and Synthesis of Basic Selective Estrogen Receptor Degraders for Endocrine Therapy Resistant Breast Cancer” (J Med Chem, 2019):
The source made the active and inactive calls. No cut-off for these calls is given here.

Assays:
[1] = Cmax in CD-1 mouse plasma at 50 mg/kg, po measured upto 24 hrs by LC-MS/MS analysis; conditions: in vivo
[2] = AUC (0 to infinity) in C57BL/6 mouse brain at 50 mg/kg, po measured upto 24 hrs by LC-MS/MS analysis; format: ADME, organism-based; design: dose 50 mg/kg, route oral, time infinity; conditions: in vivo
Summary of the method: (§1)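 Full PK run by a contract lab. Dosing was 50 mg/kg p.o. in water and 10% SBE-β-CD/PEG-400 (9:1 v/v), and 5 mg/kg i.v. Sampling at 0.25, 0.5, 1, 2, 4, 8 and 24 h (N = 5). Plasma samples were diluted in 50% acetonitrile and quantified by LC-MS/MS against standards serially diluted in 50% acetonitrile. Brain was also sampled after the oral dose.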

Mus musculus [3] = experiment: In vivo degradation of ERalpha in C57BL/6 mouse at 50 mg/kg, po measured after 7 hrs by Western blot analysis; format: functional, organism-based
Summary of the method: (§2)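 Female C57BL/6J mice aged 9–12 weeks were dosed at 50 mg/kg p.o. in PEG 400/10% HPCD (1:9 v/v). Regimens were a single dose with sacrifice at 5 h, or 3 daily doses with sacrifice 5 h (n = 5) or 7 h (n = 6) after the last dose. Ovaries and uterus were homogenized, 20 μg protein was run by SDS-PAGE, and the blot was probed for ERα and normalized to β-actin.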

[4] = MRT (0 to infinity) in CD-1 mouse plasma at 50 mg/kg, po measured upto 24 hrs by LC-MS/MS analysis; conditions: in vivo
[5] = AUC (0 to infinity) in CD-1 mouse plasma at 50 mg/kg, po measured upto 24 hrs by LC-MS/MS analysis; conditions: in vivo
[6] = Antiproliferative activity against human MCF7:WS8 cells assessed as reduction in cell viability incubated for 5 days by Hoechst 33258 dye based assay relative to control; format: functional; conditions: MCF7:WS8, 120 h
Summary of the method: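 Cells were seeded at 5000 per well; MCF7:WS8 had been estrogen-stripped for 2 days first. Compounds were serially diluted in DMSO, with 0.01% DMSO as vehicle. The medium was removed on day 5 (MCF7:WS8) or day 7 (MCF7:5C), and cells were lysed by freezing at −80 °C overnight. DNA was measured by Hoechst 33258 fluorescence. Maximum efficacy was normalized to vehicle (0%) and no cells (100%); at least three biological replicates.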

[7] = AUC extrapolated from the last time point to infinity in CD-1 mouse plasma at 50 mg/kg, po measured upto 24 hrs by LC-MS/MS analysis; conditions: in vivo
[8] = MRT (0 to infinity) in CD-1 mouse at 5 mg/kg, iv measured upto 24 hrs by LC-MS/MS analysis; conditions: in vivo
[9] = molecular target: T1, Estrogen receptor (Homo sapiens) (UniProt P03372); experiment: Induction of degradation of ERalpha in human MCF7:WS8 cells at 10 nM in presence of MG-132 incubated for 24 hrs by Western blot analysis; format: cell-based
T1 sequence (whole entry): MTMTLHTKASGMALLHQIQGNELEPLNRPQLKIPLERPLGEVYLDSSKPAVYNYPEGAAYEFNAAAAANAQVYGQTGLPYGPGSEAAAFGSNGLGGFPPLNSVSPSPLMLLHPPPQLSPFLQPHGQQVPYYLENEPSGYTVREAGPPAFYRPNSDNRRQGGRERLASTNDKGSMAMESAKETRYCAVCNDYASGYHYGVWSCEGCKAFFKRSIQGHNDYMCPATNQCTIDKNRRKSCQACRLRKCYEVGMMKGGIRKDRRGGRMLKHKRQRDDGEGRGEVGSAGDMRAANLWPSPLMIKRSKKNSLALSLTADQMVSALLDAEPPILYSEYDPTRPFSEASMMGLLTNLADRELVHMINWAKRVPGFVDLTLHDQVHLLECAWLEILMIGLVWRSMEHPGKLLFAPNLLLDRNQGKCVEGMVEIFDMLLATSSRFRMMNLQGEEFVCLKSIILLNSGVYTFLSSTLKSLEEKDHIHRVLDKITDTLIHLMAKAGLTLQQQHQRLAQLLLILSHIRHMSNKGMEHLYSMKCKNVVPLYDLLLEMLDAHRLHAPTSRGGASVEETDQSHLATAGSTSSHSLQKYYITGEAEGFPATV

[10] = Oral bioavailability in C57BL/6 mouse at 50 mg/kg measured upto 24 hrs by LC-MS/MS analysis; format: ADME, organism-based; conditions: in vivo
Summary of the method: as §1

T47D = experiment: Cytotoxicity against human T47D 3D spheroid cells assessed as reduction in tumor cell viability at 10 nM incubated for 14 days by celltiter-glo 3D cell viability assay
Mus musculus [11] = experiment: In vivo degradation of ERalpha in C57BL/6 mouse at 50 mg/kg, po administered for 3 days and measured on day 3 by Western blot analysis; format: functional, organism-based
Summary of the method: as §2

[12] = Plasma concentration in C57BL/6 mouse at 100 mg/kg, po measured after 0.5 hrs by LC/MS-MS analysis; format: ADME, organism-based
Summary of the method: (§3)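 PK screen in female C57BL/6 mice (N = 3 per time point). Dosed by gavage at 100 mg/kg in HPβD/PEG-400. Plasma and brain were taken from perfused mice at 30 and 120 min. Quantified by LC-MS/MS in MRM mode, with standard curves in each matrix and a common internal standard. Values are mean and s.d.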

cells = conditions: Homo sapiens, MCF7:5C, 168 h, read-out: pIC50 (converted)
[13] = molecular target: T1, Estrogen receptor (Homo sapiens); experiment: Induction of degradation of ERalpha in human MCF7:WS8 cells at 100 nM in presence of MG-132 incubated for 24 hrs by Western blot analysis; format: cell-based
MCF7:TAM1 [14] = experiment: Cytotoxicity against human MCF7:TAM1 3D spheroid cells assessed as reduction in tumor cell viability at 10 nM incubated for 14 days by celltiter-glo 3D cell viability assay
[15] = Cmax in C57BL/6 mouse brain at 50 mg/kg, po measured upto 24 hrs by LC-MS/MS analysis; format: ADME, organism-based; design: dose 50 mg/kg, route oral; conditions: in vivo
Summary of the method: as §1

[16] = Cmax in C57BL/6 mouse at 5 mg/kg, iv measured upto 24 hrs by LC-MS/MS analysis; format: ADME, organism-based; design: dose 5 mg/kg, route intravenous; conditions: in vivo
Summary of the method: as §1

[17] = Plasma concentration in C57BL/6 mouse at 100 mg/kg, po measured after 2 hrs by LC/MS-MS analysis; format: ADME, organism-based
Summary of the method: as §3

MCF7:TAM1 [18] = experiment: Antitumor activity against human MCF7:TAM1 cells xenografted in athymic nude mouse assessed as tumor regression at 100 mg/kg, po measured after 4 weeks; format: functional, organism-based
Summary of the method: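 MCF7:TAM1 cells were implanted into mammary fat pads of ovariectomized 4–6-week-old athymic nude mice carrying subcutaneous E2 silastic capsules (1.0 cm). Dosing was 100 mg/kg/day p.o. in 10% HPCD/PEG-400 (9:1). Tumor area was measured weekly by calipers as (length/2)×(width/2)×π.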

[19] = AUClast/D in C57BL/6 mouse plasma at 50 mg/kg, po measured upto 24 hrs by LC-MS/MS analysis; format: ADME, organism-based; conditions: in vivo
Summary of the method: as §1

Cc1cc(F)cc(C)c1C(=O)c1sc2cc(O)ccc2c1Oc1ccc(OC2CN(CCCF)C2)cc1
Cmax [1]: 413 ng/mL | AUC [2]: 3450 ng·h/mL | Activity (Mus musculus [3]): Active | MRT [4]: 6.05 h | AUC [5]: 2292 ng·h/mL | Emax [6]: 80% | %AUCextra [7]: 26.8% | MRT [8]: 1.07 h | Activity [9]: inactive | F [10]: 21.9% | Activity (T47D): Active | Activity (Mus musculus [11]): Active | concentration at 0.5 h [12]: 2490 nM | IC50 (cells): 0.347 nM | Activity [13]: inactive | Activity (MCF7:TAM1 [14]): Active | Cmax [15]: 635 ng/mL | Cmax [16]: 1590 ng/mL | concentration at 2 h [17]: 2150 nM | Activity (MCF7:TAM1 [18]): Active | AUClast/dose [19]: 33.6 ng·h/mL
